# Results of several laboratories.
# Compare with care: the assays were run in different laboratories.
# Cell line: HL-60
# Observed: cell growth or viability
Structure (SMILES),assay,conditions,IC50 [µM]
COc1ccc(Nc2ncnc3c2ncn3Cc2ccc(C(=O)NO)cc2)cc1,MTT,72 h,1.98
c1ccc(-c2cc(CNc3cccc4cccnc34)on2)nc1,MTS,72 h,64.8
O=C(CSc1nc2ccccc2s1)N/N=C/c1ccc(OCC(=O)Nc2ccc(Br)cc2)cc1,MTS,72 h,> 100
c1ccc(-c2cc(CNc3cccc4cccnc34)on2)cc1,MTS,72 h,79.6
C=C1C[C@@]23CC[C@H]4[C@@](C)(CCC[C@@]4(C)C(=O)O)[C@@H]2CC[C@@H]1C3,XTT,75 h,155
O=C(CSc1nc2ccccc2s1)N/N=C/c1ccc(OCC(=O)Nc2cccc(Cl)c2)cc1,MTS,72 h,> 100
O=C(NO)c1ccc(Cn2cnc3c(Nc4cccc([N+](=O)[O-])c4)ncnc32)cc1,MTT,72 h,1.86
Nc1cccc2c1C(=O)N(C1CCC(=O)NC1=O)C2=O (stereo not drawn),CCK-8,7 days,> 10
FC(F)(F)c1ccc(-c2cc(CNc3cccc4cccnc34)on2)cc1,MTS,72 h,> 100
O=C(NO)c1ccc(Cn2cnc3c(Nc4ccc(Cl)cc4)ncnc32)cc1,MTT,72 h,0.62
O=C(CSc1nc2ccccc2s1)N/N=C/c1ccc(OCC(=O)Nc2cccc(Br)c2)cc1,MTS,72 h,> 100
N#Cc1ccc(-c2cc(COc3cc(C(F)(F)F)nc4ccccc34)on2)cc1,MTS,72 h,62.2
